# From ChEMBL document CHEMBL1765020, “Synthesis and structure-affinity relationships of novel dibenzylideneacetone derivatives as probes for β-amyloid plaques” (J Med Chem, 2011)
# What was measured:
# Spleen [1] = assay: Biodistribution in ddY mouse spleen at 1 uCi/100 uL, iv after 2 mins by gamma counting; format: ADME, organism-based; conditions: in vivo
# Spleen [2] = assay: Biodistribution in ddY mouse spleen at 1 uCi/100 uL, iv after 60 mins by gamma counting; format: ADME, organism-based; conditions: in vivo, 1 h
# Thyroid gland [3] = assay: Biodistribution in ddY mouse thyroid at 1 uCi/100 uL, iv after 30 mins by gamma counting; format: ADME, organism-based; conditions: in vivo, 0.5 h
# Blood [4] = assay: Biodistribution in ddY mouse blood at 1 uCi/100 uL, iv after 120 mins by gamma counting; format: ADME, organism-based; conditions: in vivo, 2 h
# In short: (§1)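 Normal female ddY mice (5 weeks, about 20 g; n = 4 per group) received radiotracer iv. Organs were removed and weighed at 2–120 min and counted in a γ-counter. Percent dose per gram of wet tissue was calculated against diluted aliquots of the injected material and reported as mean ± SD.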
# Blood [5] = assay: Biodistribution in ddY mouse blood at 1 uCi/100 uL, iv after 60 mins by gamma counting; format: ADME, organism-based; conditions: in vivo, 1 h; in short: as §1
# Brain [6] = assay: Biodistribution in ddY mouse brain at 1 uCi/100 uL, iv after 120 mins by gamma counting; format: ADME, organism-based; conditions: in vivo, 2 h; in short: as §1
# Thyroid gland [7] = assay: Biodistribution in ddY mouse thyroid at 1 uCi/100 uL, iv after 60 mins by gamma counting; format: ADME, organism-based; conditions: in vivo, 1 h
# Heart [8] = assay: Biodistribution in ddY mouse heart at 1 uCi/100 uL, iv after 60 mins by gamma counting; format: ADME, organism-based; conditions: in vivo, 1 h; in short: as §1
# Liver [9] = assay: Biodistribution in ddY mouse liver at 1 uCi/100 uL, iv after 60 mins by gamma counting; format: ADME, organism-based; conditions: in vivo, 1 h
# Stomach [10] = assay: Biodistribution in ddY mouse stomach at 1 uCi/100 uL, iv after 120 mins by gamma counting; format: ADME, organism-based; conditions: in vivo, 2 h
# Kidney [11] = assay: Biodistribution in ddY mouse kidney at 1 uCi/100 uL, iv after 60 mins by gamma counting; format: ADME, organism-based; conditions: in vivo, 1 h
# Stomach [12] = assay: Biodistribution in ddY mouse stomach at 1 uCi/100 uL, iv after 60 mins by gamma counting; format: ADME, organism-based; conditions: in vivo, 1 h
# Spleen [13] = assay: Biodistribution in ddY mouse spleen at 1 uCi/100 uL, iv after 30 mins by gamma counting; format: ADME, organism-based; conditions: in vivo, 0.5 h
# Heart [14] = assay: Biodistribution in ddY mouse heart at 1 uCi/100 uL, iv after 15 mins by gamma counting; format: ADME, organism-based; conditions: in vivo, 0.25 h; in short: as §1
# Intestine [15] = assay: Biodistribution in ddY mouse intestine at 1 uCi/100 uL, iv after 2 mins by gamma counting; format: ADME, organism-based; conditions: in vivo; in short: as §1
# Thyroid gland [16] = assay: Biodistribution in ddY mouse thyroid at 1 uCi/100 uL, iv after 15 mins by gamma counting; format: ADME, organism-based; conditions: in vivo, 0.25 h
# Thyroid gland [17] = assay: Biodistribution in ddY mouse thyroid at 1 uCi/100 uL, iv after 2 mins by gamma counting; format: ADME, organism-based; conditions: in vivo
# Lung [18] = assay: Biodistribution in ddY mouse lung at 1 uCi/100 uL, iv after 15 mins by gamma counting; format: ADME, organism-based; conditions: in vivo, 0.25 h
# Heart [19] = assay: Biodistribution in ddY mouse heart at 1 uCi/100 uL, iv after 120 mins by gamma counting; format: ADME, organism-based; conditions: in vivo, 2 h; in short: as §1
# Intestine [20] = assay: Biodistribution in ddY mouse intestine at 1 uCi/100 uL, iv after 15 mins by gamma counting; format: ADME, organism-based; conditions: in vivo, 0.25 h; in short: as §1
# Spleen [21] = assay: Biodistribution in ddY mouse spleen at 1 uCi/100 uL, iv after 15 mins by gamma counting; format: ADME, organism-based; conditions: in vivo, 0.25 h
# Thyroid gland [22] = assay: Biodistribution in ddY mouse thyroid at 1 uCi/100 uL, iv after 120 mins by gamma counting; format: ADME, organism-based; conditions: in vivo, 2 h
# Brain [23] = assay: Ratio of drug uptake in ddY mouse brain at 1 uCi/100 uL, iv after 2 mins to drug uptake in ddY mouse brain at 1 uCi/100 uL, iv after 60 mins; format: ADME, organism-based; conditions: in vivo
# In short: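 Normal female ddY mice (5 weeks) received the radiotracer iv, and brain uptake (% ID/g, n = 4) was measured by gamma counting at 2 and 60 min. The index is brain uptake at 2 min divided by brain uptake at 60 min.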
# Intestine [24] = assay: Biodistribution in ddY mouse intestine at 1 uCi/100 uL, iv after 60 mins by gamma counting; format: ADME, organism-based; conditions: in vivo, 1 h; in short: as §1
# Brain [25] = assay: Biodistribution in ddY mouse brain at 1 uCi/100 uL, iv after 60 mins by gamma counting; format: ADME, organism-based; conditions: in vivo, 1 h; in short: as §1
# Intestine [26] = assay: Biodistribution in ddY mouse intestine at 1 uCi/100 uL, iv after 120 mins by gamma counting; format: ADME, organism-based; conditions: in vivo, 2 h; in short: as §1
# Stomach [27] = assay: Biodistribution in ddY mouse stomach at 1 uCi/100 uL, iv after 15 mins by gamma counting; format: ADME, organism-based; conditions: in vivo, 0.25 h
# Blood [28] = assay: Biodistribution in ddY mouse blood at 1 uCi/100 uL, iv after 2 mins by gamma counting; format: ADME, organism-based; conditions: in vivo; in short: as §1
# Liver [29] = assay: Biodistribution in ddY mouse liver at 1 uCi/100 uL, iv after 120 mins by gamma counting; format: ADME, organism-based; conditions: in vivo, 2 h
# Lung [30] = assay: Biodistribution in ddY mouse lung at 1 uCi/100 uL, iv after 30 mins by gamma counting; format: ADME, organism-based; conditions: in vivo, 0.5 h
# Brain [31] = assay: Biodistribution in ddY mouse brain at 1 uCi/100 uL, iv after 2 mins by gamma counting; format: ADME, organism-based; conditions: in vivo; in short: as §1
# Heart [32] = assay: Biodistribution in ddY mouse heart at 1 uCi/100 uL, iv after 30 mins by gamma counting; format: ADME, organism-based; conditions: in vivo, 0.5 h; in short: as §1
# Stomach [33] = assay: Biodistribution in ddY mouse stomach at 1 uCi/100 uL, iv after 30 mins by gamma counting; format: ADME, organism-based; conditions: in vivo, 0.5 h
# Stomach [34] = assay: Biodistribution in ddY mouse stomach at 1 uCi/100 uL, iv after 2 mins by gamma counting; format: ADME, organism-based; conditions: in vivo
# Heart [35] = assay: Biodistribution in ddY mouse heart at 1 uCi/100 uL, iv after 2 mins by gamma counting; format: ADME, organism-based; conditions: in vivo; in short: as §1
# Kidney [36] = assay: Biodistribution in ddY mouse kidney at 1 uCi/100 uL, iv after 30 mins by gamma counting; format: ADME, organism-based; conditions: in vivo, 0.5 h
# Lung [37] = assay: Biodistribution in ddY mouse lung at 1 uCi/100 uL, iv after 120 mins by gamma counting; format: ADME, organism-based; conditions: in vivo, 2 h
# Kidney [38] = assay: Biodistribution in ddY mouse kidney at 1 uCi/100 uL, iv after 2 mins by gamma counting; format: ADME, organism-based; conditions: in vivo; in short: as §1
# Lung [39] = assay: Biodistribution in ddY mouse lung at 1 uCi/100 uL, iv after 60 mins by gamma counting; format: ADME, organism-based; conditions: in vivo, 1 h
# Kidney [40] = assay: Biodistribution in ddY mouse kidney at 1 uCi/100 uL, iv after 15 mins by gamma counting; format: ADME, organism-based; conditions: in vivo, 0.25 h; in short: as §1
# Kidney [41] = assay: Biodistribution in ddY mouse kidney at 1 uCi/100 uL, iv after 120 mins by gamma counting; format: ADME, organism-based; conditions: in vivo, 2 h; in short: as §1
# Lung [42] = assay: Biodistribution in ddY mouse lung at 1 uCi/100 uL, iv after 2 mins by gamma counting; format: ADME, organism-based; conditions: in vivo
# Brain [43] = assay: Biodistribution in ddY mouse brain at 1 uCi/100 uL, iv after 15 mins by gamma counting; format: ADME, organism-based; conditions: in vivo, 0.25 h; in short: as §1
# Liver [44] = assay: Biodistribution in ddY mouse liver at 1 uCi/100 uL, iv after 15 mins by gamma counting; format: ADME, organism-based; conditions: in vivo, 0.25 h
# Intestine [45] = assay: Biodistribution in ddY mouse intestine at 1 uCi/100 uL, iv after 30 mins by gamma counting; format: ADME, organism-based; conditions: in vivo, 0.5 h; in short: as §1
# Liver [46] = assay: Biodistribution in ddY mouse liver at 1 uCi/100 uL, iv after 30 mins by gamma counting; format: ADME, organism-based; conditions: in vivo, 0.5 h
# Spleen [47] = assay: Biodistribution in ddY mouse spleen at 1 uCi/100 uL, iv after 120 mins by gamma counting; format: ADME, organism-based; conditions: in vivo, 2 h
# Blood [48] = assay: Biodistribution in ddY mouse blood at 1 uCi/100 uL, iv after 30 mins by gamma counting; format: ADME, organism-based; conditions: in vivo, 0.5 h; in short: as §1
# [49] = Partition coefficient, log D of the compound; format: physicochemical; conditions: octanol/water
# In short: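 Radiotracer partitioned between n-octanol and PBS: vortexed 3 min at room temperature, centrifuged 5 min at 3000 rpm. Weighed samples of the octanol (100 μL) and buffer (500 μL) layers were counted. log D is the log of the ratio of counts per gram, octanol versus PBS.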
# Liver [50] = assay: Biodistribution in ddY mouse liver at 1 uCi/100 uL, iv after 2 mins by gamma counting; format: ADME, organism-based; conditions: in vivo
# Blood [51] = assay: Biodistribution in ddY mouse blood at 1 uCi/100 uL, iv after 15 mins by gamma counting; format: ADME, organism-based; conditions: in vivo, 0.25 h; in short: as §1
# Brain [52] = assay: Biodistribution in ddY mouse brain at 1 uCi/100 uL, iv after 30 mins by gamma counting; format: ADME, organism-based; conditions: in vivo, 0.5 h; in short: as §1
smiles,measurement,setting,value
CN(C)c1ccc(/C=C/C(=O)/C=C/c2ccc([125I])cc2)cc1,Drug uptake,Spleen [1],11.59 % ID/g
same,Drug uptake,Spleen [2],6.28 % ID/g
same,Drug uptake,Thyroid gland [3],26.77 % ID/g
same,Drug uptake,Blood [4],2.29 % ID/g
same,Drug uptake,Blood [5],2.16 % ID/g
same,Drug uptake,Brain [6],0.26 % ID/g
same,Drug uptake,Thyroid gland [7],23.53 % ID/g
same,Drug uptake,Heart [8],1.03 % ID/g
same,Drug uptake,Liver [9],11.54 % ID/g
same,Drug uptake,Stomach [10],0.77 % ID/organ
same,Drug uptake,Kidney [11],7 % ID/g
same,Drug uptake,Stomach [12],0.61 % ID/organ
same,Drug uptake,Spleen [13],12.26 % ID/g
same,Drug uptake,Heart [14],2.69 % ID/g
same,Drug uptake,Intestine [15],1.38 % ID/g
same,Drug uptake,Thyroid gland [16],14.93 % ID/g
same,Drug uptake,Thyroid gland [17],11.56 % ID/g
same,Drug uptake,Lung [18],12.97 % ID/g
same,Drug uptake,Heart [19],1.19 % ID/g
same,Drug uptake,Intestine [20],7.38 % ID/g
same,Drug uptake,Spleen [21],9.94 % ID/g
same,Drug uptake,Thyroid gland [22],32.22 % ID/g
same,Ratio,Brain [23],5.68
same,Drug uptake,Intestine [24],7.68 % ID/g
same,Drug uptake,Brain [25],0.28 % ID/g
same,Drug uptake,Intestine [26],17.65 % ID/g
same,Drug uptake,Stomach [27],1.75 % ID/organ
same,Drug uptake,Blood [28],11.62 % ID/g
same,Drug uptake,Liver [29],16.47 % ID/g
same,Drug uptake,Lung [30],6.91 % ID/g
same,Drug uptake,Brain [31],1.59 % ID/g
same,Drug uptake,Heart [32],1.62 % ID/g
same,Drug uptake,Stomach [33],1.85 % ID/organ
same,Drug uptake,Stomach [34],1.16 % ID/organ
same,Drug uptake,Heart [35],6.42 % ID/g
same,Drug uptake,Kidney [36],15.63 % ID/g
same,Drug uptake,Lung [37],3.35 % ID/g
same,Drug uptake,Kidney [38],15.86 % ID/g
same,Drug uptake,Lung [39],3.64 % ID/g
same,Drug uptake,Kidney [40],22.23 % ID/g
same,Drug uptake,Kidney [41],8.55 % ID/g
same,Drug uptake,Lung [42],24.45 % ID/g
same,Drug uptake,Brain [43],1.11 % ID/g
same,Drug uptake,Liver [44],32.8 % ID/g
same,Drug uptake,Intestine [45],11.62 % ID/g
same,Drug uptake,Liver [46],24.64 % ID/g
same,Drug uptake,Spleen [47],7.34 % ID/g
same,Drug uptake,Blood [48],3.98 % ID/g
same,logD,[49],3.66
same,Drug uptake,Liver [50],44.64 % ID/g
same,Drug uptake,Blood [51],6.58 % ID/g
same,Drug uptake,Brain [52],0.63 % ID/g
